PfG6PD inh – PfG6PD enzyme inhibitors, primary screen, biochemical, fluorescence intensity, uHTS. AID 504690, 2011. inhibition, % at 20 µM. actives 0.78% (n = 350,000). glucose-6-phosphate dehydrogenase-6-phosphogluconolactonase (Plasmodium falciparum 3D7). PfGluPho enzyme, NADPH resazurin-diaphorase fluorescence;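 active means inhibition reaching at least a set limit at 20 µM in the primary screen, cut at about 59% in these data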;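 further: 0% = DMSO wells with substrate and 100% = DMSO wells lacking glucose-6-phosphate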
Diaphorase inh – diaphorase inhibitors and chemical oxidizers, primary screen, counter-screen for diaphorase-coupled primary assays, biochemical, uHTS, resorufin fluorescence; inhibition, % at 20 µM; diaphorase resazurin-to-resorufin fluorescence, NADH, 16 min; bacterial (C. kluyveri) enzyme, not human; actives 0.69% (n = 190,000);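 active means primary screen inhibition at 20 µM above a set limit, cut at about 50% in these data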;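 further: plate controls were DMSO with full reaction for no effect and wells lacking NADH for full effect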
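Test system: Clostridium kluyveri diaphorase enzyme / Quantity: diaphorase at 0.14 U/mL in enzyme working solution / Incubation: 16-min room-temperature incubation before reading / Benchmarks: NADH-free wells as positive control, DMSO-only neutral wells / Signal: resorufin fluorescence 544/590 nm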
HKDC1 inh – HKDC1 hexokinase inhibitors, primary screen, biochemical, fluorescence, uHTS; actives 0.16% (n = 340,000); Q2TB90; recombinant HKDC1, G6PDH/diaphorase resazurin coupled fluorescence; inhibition, % at 20 µM;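 active means inhibition above about 35% when tested at 20 µM, limit read from the data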;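 further: plate controls were DMSO wells with enzyme for no effect and DMSO wells lacking enzyme for full effect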
Target sequence (Q2TB90 whole entry, looked up): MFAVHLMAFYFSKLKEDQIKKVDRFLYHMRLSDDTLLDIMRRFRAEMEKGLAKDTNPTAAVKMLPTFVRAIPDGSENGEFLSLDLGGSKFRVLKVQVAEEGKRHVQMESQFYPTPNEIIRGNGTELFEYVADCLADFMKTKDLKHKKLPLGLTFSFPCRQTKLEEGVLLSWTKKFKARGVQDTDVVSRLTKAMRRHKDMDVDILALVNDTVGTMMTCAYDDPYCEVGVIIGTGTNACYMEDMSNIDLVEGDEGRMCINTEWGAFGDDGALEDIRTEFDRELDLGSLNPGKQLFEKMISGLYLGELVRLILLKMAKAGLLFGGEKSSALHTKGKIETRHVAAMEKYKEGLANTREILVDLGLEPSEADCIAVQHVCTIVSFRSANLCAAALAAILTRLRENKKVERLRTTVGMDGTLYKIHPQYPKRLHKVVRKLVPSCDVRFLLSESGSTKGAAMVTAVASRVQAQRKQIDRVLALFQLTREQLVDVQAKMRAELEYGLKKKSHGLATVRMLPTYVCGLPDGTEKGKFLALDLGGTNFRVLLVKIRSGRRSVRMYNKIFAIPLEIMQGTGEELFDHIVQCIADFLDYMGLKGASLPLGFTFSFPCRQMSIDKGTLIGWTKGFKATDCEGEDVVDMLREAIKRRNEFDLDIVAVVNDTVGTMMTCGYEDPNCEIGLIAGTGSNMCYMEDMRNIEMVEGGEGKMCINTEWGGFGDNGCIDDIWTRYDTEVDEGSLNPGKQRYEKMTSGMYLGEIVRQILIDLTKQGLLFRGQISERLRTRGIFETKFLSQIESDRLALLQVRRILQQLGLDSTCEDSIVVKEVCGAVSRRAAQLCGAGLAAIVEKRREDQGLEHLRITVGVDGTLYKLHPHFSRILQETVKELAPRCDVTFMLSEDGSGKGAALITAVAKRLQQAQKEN
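Test system: HK5 enzyme. Quantity: 5 µg/mL HK5 final. Reagent: glucose and ATP substrates. Schedule: 90 min reaction incubation at room temperature, dark. Technique: resazurin-to-resorufin fluorescence via G6PDH and diaphorase coupling, 525/613 nm. Control set: DMSO wells with and without enzyme mix.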
G6PDH CS – L. mesenteroides G6PDH inhibitors, counter-screen for G6PDH-coupled screening assays, biochemical, Leuconostoc mesenteroides enzyme; glucose-6-phosphate dehydrogenase [Leuconostoc mesenteroides]; Purified L. mesenteroides G6PDH, diaphorase/resazurin coupled fluorescence, 45 min; inhibition, % at 5 µM; actives 0.12% (n = 200,000); in the data active means inhibition above about 50%
Diaphorase act – compounds boosting diaphorase resazurin reduction – biochemical, uHTS, resorufin fluorescence, counter-screen for diaphorase-coupled primary assays, primary screen; Diaphorase/resazurin coupled assay, 16 min; stronger effect = higher value; 1 = vehicle wells, 0 = NADH-free wells; activation factor at 20 µM; actives 0.005% (n = 190,000); AID 1229, 2008;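 active means diaphorase activity raised at least twofold by the compound at 20 µM; inactive means activation factor below 2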
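Measured by – red resorufin fluorescence at 544/590 nm excitation/emission · Test system – Clostridium kluyveri diaphorase, purified enzyme · Incubation – reaction time 16 min, room temperature · Buffer or medium – 50 mM HEPES pH 7.4 with 4.542 mM MgCl2, 0.005% Tween 20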
PfGluPho conf – PfG6PD inhibitors, hit retest, confirmation, biochemical, fluorescence intensity, single concentration | shares compounds with PfG6PD inh | actives 34% (n = 2,400) | inhibition, % at 20 µM | recombinant PfGluPho, NADPH-diaphorase-resazurin fluorescence;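 active means inhibition of at least 50% at 20 µM in any single replicate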;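 further: 0% = DMSO with substrate and 100% = DMSO lacking glucose-6-phosphate substrate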
Diaphorase 10uM – diaphorase inhibitors and chemical oxidizers, confirmation, counter-screen for P. falciparum G6PD inhibitor project, biochemical, fluorescence intensity, 10 µM NADPH. diaphorase-coupled resazurin reduction, NADPH 10 uM. inhibition, % at 20 µM. shares compounds with PfG6PD inh. actives 39% (n = 820);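 active means average inhibition reaching 50% or more with the compound at 20 µM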;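 further: resorufin red fluorescence formed as diaphorase reduces resazurin using NADPH; 0% = DMSO with enzyme and 100% = DMSO without enzyme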
Diaph ctr 30uM – diaphorase inhibitors and chemical oxidizers, confirmation, counter-screen for P. falciparum G6PD inhibitor project, biochemical, fluorescence intensity, 30 µM NADPH; shares compounds with PfG6PD inh; Diaphorase/resazurin coupled assay, resorufin fluorescence; inhibition, % at 20 µM; actives 29% (n = 820); AID 504863, 2011;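 active means inhibition averaging 50% or more, tested at 20 µM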;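 further: 0% = DMSO with enzyme and 100% = DMSO wells lacking diaphorase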
* hit, by the source's call; nt = no result shown. An excerpt weighted towards active compounds, which were near 1.2% of everything screened.

SMILES	PfG6PD inh	Diaphorase inh	HKDC1 inh	G6PDH CS	Diaphorase act	PfGluPho conf	Diaphorase 10uM	Diaph ctr 30uM
Cc1c(CCCN)c2ccccc2n1Cc1ccccc1	-2.3	nt	-4.0	7.8	nt	nt	nt	nt
CC1CCN(S(=O)(=O)c2nnc(NC(=O)c3cccc(Cl)c3)s2)CC1	86.2*	nt	7.3	nt	nt	41.6	nt	nt
Cc1cc(C(=O)CSc2nnc(-c3cccs3)o2)c(C)n1-c1ccccc1	78.8*	29.4	4.4	-34.6	0.7	43.0	nt	nt
O=c1c2ccccc2sn1-c1cccc(Cl)c1	127.8*	nt	nt	nt	nt	104.1*	-10.7	3.1
COC(=O)c1sc(NC(=O)c2cccc([N+](=O)[O-])c2)c(C(N)=O)c1C	27.0	0.6	-8.7	-6.0	1	nt	nt	nt
CC(=O)c1c(C(C)=O)c(C)n(-c2cccc([N+](=O)[O-])c2)c1C	-20.8	6.0	-1.0	4.7	0.9	nt	nt	nt
COc1ccc(/C=C/c2nc3ccccc3n2Cc2ccc(OC)c(OC)c2)cc1	65.5*	7.5	3.5	-3.5	0.9	48.6*	43.0	30.0
Cc1cc(O)c(C(C)C)cc1N=Cc1ccccc1[N+](=O)[O-]	100.9*	nt	21.3	nt	nt	65.1*	40.9	11.6
CC(=O)Nc1ccc(S(=O)(=O)/N=C2\C(=O)c3ccccc3C([O-])=C2n2cc[n+](-c3ccccn3)c2)cc1	69.4*	nt	23.8	nt	nt	56.4*	34.8	36.1
C[C@@H]1ON(C)[C@H]2C[C@H]3c4[nH]c5ccc(-c6ccc7c(c6)OCO7)cc5c4CCN3C(=O)[C@@H]12	76.2*	nt	nt	nt	nt	44.2	nt	nt
CCOc1ccc(N(C(=O)c2ccc(S(=O)(=O)N3CCCC3)cc2)C2C=CS(=O)(=O)C2)cc1 (configuration not stated)	-6.0	nt	-5.5	nt	nt	nt	nt	nt
CC1CN(C(=O)COC(=O)CSc2ccc([N+](=O)[O-])cc2)CC(C)O1 (configuration not stated)	60.4*	nt	0.3	nt	nt	-3.8	nt	nt
Cc1ccc2cc(C3C(C#N)=C(N)Oc4c3ccc3cccnc43)c(=O)[nH]c2c1 (configuration not stated)	2.5	39.4	-16.8	16.1	0.6	nt	nt	nt
CN(C)S(=O)(=O)c1cccc(-n2sc3ccccc3c2=O)c1	114.8*	23.2	3.8	7.8	0.8	111.5*	-24.7	-23.6
NC(=S)n1[nH]c(-c2ccc([N+](=O)[O-])cc2)c(N=Nc2ccccc2[N+](=O)[O-])c1=O	-3.4	27.3	-2.7	8.2	0.7	nt	nt	nt
Cc1cc(C(=O)CSc2nnc(-c3ccco3)o2)c(C)n1-c1ccc2c(c1)OCCO2	75.1*	31.0	1.6	1.6	0.7	36.0	nt	nt
CCCc1cc2c(cc1N(C)S(=O)(=O)c1ccccc1)OCO2	41.1	nt	-1.1	nt	nt	nt	nt	nt
Cc1cc(C)c2c(=O)n(CC(=O)N3CCC(Cc4ccccc4)CC3)sc2n1	nt	28.8	nt	-41.0	0.7	nt	nt	nt
CCn1cc(/C=N/NC(=O)c2ccc(C#N)cc2F)c2ccccc21	106.7*	7.7	-2.4	4.5	0.9	89.3*	81.0*	64.1*
CCOc1ccc(Cl)cc1/C=N/NC(=O)CNC(=O)c1ccccc1	117.8*	8.1	-4.5	-2.9	0.9	91.9*	93.1*	84.6*
Cc1ccc(-n2nnnc2C(Cl)(Cl)c2nnnn2-c2ccc(C)cc2)cc1	71.6*	29.0	14.0	0.0	0.7	43.4	nt	nt
Cc1ccc(NC(=S)N(CCN(C)C)Cc2cccs2)c(C)c1	60.9*	11.3	-1.1	3.6	0.9	41.9	nt	nt
O=c1c2ccccc2sn1-c1ccccc1F	121.6*	nt	nt	nt	nt	108.9*	-8.4	8.2
CCOc1ccc(C(=O)CCC(=O)N2CCN(c3ccc(O)cc3)CC2)cc1	66.8*	nt	-2.5	nt	nt	2.7	nt	nt
O=C(CSc1nc2ccccc2[nH]1)NC1CCCc2ccccc21 (configuration not stated)	64.2*	10.3	1.6	-7.0	0.9	56.9*	42.3	39.5
SMILES	PfG6PD inh	Diaphorase inh	HKDC1 inh	G6PDH CS	Diaphorase act	PfGluPho conf	Diaphorase 10uM	Diaph ctr 30uM
CCc1ccc(C(=O)/C=C/c2cnn(C)c2C)s1	59.4*	6.8	-3.2	-2.5	0.9	39.0	nt	nt
CC1(C)CN(c2ccccc2)N(C(=O)c2ccc(C#N)cc2)C1=O	95.0*	-0.5	14.3	4.0	1	67.9*	1.1	1.0
COc1ccc(S(=O)(=O)N2CCCC(C(=O)NC3CC3)C2)cc1OC (configuration not stated)	2.2	nt	-4.1	nt	nt	nt	nt	nt
O=C(Nc1cccc(C(=O)O)c1)/C(=C\c1ccccc1)NC(=O)c1ccco1	-24.7	nt	nt	nt	nt	nt	nt	nt
CN(C)/N=C/c1c(O)ccc2ccccc12	8.3	29.2	14.6	13.1	0.7	nt	nt	nt
CC(=O)Oc1ccc(N2C(=O)C3C4C=CC(CO)(O4)C3C2=O)cc1 (configuration not stated)	15.7	-11.9	-6.2	0.2	1.1	nt	nt	nt
Cc1cc2nc(/C(C#N)=C\c3ccc(-c4ccccc4C(=O)O)o3)[nH]c2cc1C	59.6*	nt	11.9	nt	nt	46.1	nt	nt
COc1cc(/C=N/n2cc(-c3ccccc3)[nH]c2=S)cc(OC)c1O	60.7*	nt	24.1	nt	nt	52.5*	-34.5	-31.2
COc1ccc(NC(=S)N2CCC3CC2c2c(Cl)cccc23)c(OC)c1 (configuration not stated)	-12.1	nt	nt	nt	nt	nt	nt	nt
CCOC(=O)c1cnn(-c2nc(OCC)cc(OCC)n2)c1C	-14.0	10.4	-3.1	-5.9	0.9	nt	nt	nt
O=c1c2cc(C(F)(F)F)ccc2sn1-c1ccccc1	128.4*	nt	nt	nt	nt	93.8*	-2.7	4.5
CCCn1c(/C=C/c2ccccc2)nc2ccccc21	59.2*	0.1	-3.9	4.5	1	10.3	nt	nt
NC(=O)CN1CCN(Cc2ccc3c(c2)OCO3)CC1	-12.1	nt	-0.2	nt	nt	nt	nt	nt
COc1ccc(Nc2nc(-c3ccccc3)c(C(=O)Nc3cccnc3)s2)cc1	64.5*	16.4	-5.5	-1.6	0.8	15.7	nt	nt
Cc1ccc2nc3n(c(=O)c2c1)-c1ncccc1C(=O)NC3Cc1ccc(O)cc1 (configuration not stated)	-3.0	nt	nt	nt	nt	nt	nt	nt
COc1cc(C2c3c([nH]c(=O)[nH]c3=O)Nc3ccc4ccccc4c32)ccc1O (configuration not stated)	-7.8	15.8	-0.6	-2.5	0.8	nt	nt	nt
COCCOCCn1c(/C=C/c2ccccc2)nc2ccccc21	63.0*	11.1	-12.5	-3.9	0.9	40.3	nt	nt
